Target: EcCATI (type I chloramphenicol acetyltransferase) (Escherichia coli, UniProt P62577)
Experiment: Direct ESI-MS
Format: binding
Details: for Cooperativity factor α: second ligand of the same type binding to EcCATI:1Ligand; for Cooperativity factor β: third ligand of the same type binding to EcCATI:2Ligands
How it was run: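 Recombinant E. coli type I CAT (Rosetta2 BL21 DE3; heat step, anion-exchange, gel filtration) desalted into 200 mM ammonium acetate pH ~7.0 and mixed with ligand freshly prepared in the same buffer. Trimer at ~10 μM final, with the protein:ligand ratio varied by ligand. Nano-ESI on a Q-TWIMS-TOF under native-preserving settings. Bound/free abundance ratios were fitted to a stepwise three-site model giving intrinsic Kd, α and β. Values are mean ± SD.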

EcCATI (type I chloramphenicol acetyltransferase), sequence (P62577 whole entry, looked up): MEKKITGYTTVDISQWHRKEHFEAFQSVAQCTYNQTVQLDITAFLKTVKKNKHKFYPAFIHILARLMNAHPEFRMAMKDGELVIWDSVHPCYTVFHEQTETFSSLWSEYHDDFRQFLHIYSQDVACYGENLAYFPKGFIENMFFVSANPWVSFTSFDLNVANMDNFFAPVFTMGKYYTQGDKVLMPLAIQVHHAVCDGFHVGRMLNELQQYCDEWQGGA

| SMILES | Cooperativity factor α | Cooperativity factor β |
| --- | --- | --- |
| CCSCCNC(=O)CCNC(=O)[C@H](O)C(C)(C)COP(=O)(O)OP(=O)(O)OC[C@H]1O[C@@H](n2cnc3c(N)ncnc32)[C@H](O)[C@@H]1OP(=O)(O)O [S-Et-CoA, S-ethyl-CoA] | 0.8 | 0.5 |
| O=C(N[C@H](CO)[C@H](O)c1ccc([N+](=O)[O-])cc1)C(Cl)Cl [Chl, chloramphenicol] | 0.5 | 0.2 |

Source: article PMC12306972 (Analytical and bioanalytical chemistry, 2023)
